The source made the active and inactive calls. The rule behind the calls is not given here.

For one assay, the system named is MDA-MB-231. Briefly: Growth inhibition of human MDA-MB-231 cells at 50 uM after 72 hrs by Alamar blue staining based fluorescence assay. Type of assay: functional, cell-based. The procedure, abridged: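 A549 or MDA-MB-231 cells seeded at 2 × 10^3 per well, left 24 h at 37 °C, then given compounds in medium for 72 h at 37 °C, 5% CO2. AlamarBlue added for a further 3 h at 37 °C; fluorescence read at ex 540/em 590 nm and % growth calculated from it. A549 in RPMI1640/10% FBS; MDA-MB-231 in L-15 with 2 mM glutamine/10% FBS.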

The target of assay [1] is T1, Lysine-specific demethylase 4A (Homo sapiens) (UniProt O75164).
T1 sequence (whole entry): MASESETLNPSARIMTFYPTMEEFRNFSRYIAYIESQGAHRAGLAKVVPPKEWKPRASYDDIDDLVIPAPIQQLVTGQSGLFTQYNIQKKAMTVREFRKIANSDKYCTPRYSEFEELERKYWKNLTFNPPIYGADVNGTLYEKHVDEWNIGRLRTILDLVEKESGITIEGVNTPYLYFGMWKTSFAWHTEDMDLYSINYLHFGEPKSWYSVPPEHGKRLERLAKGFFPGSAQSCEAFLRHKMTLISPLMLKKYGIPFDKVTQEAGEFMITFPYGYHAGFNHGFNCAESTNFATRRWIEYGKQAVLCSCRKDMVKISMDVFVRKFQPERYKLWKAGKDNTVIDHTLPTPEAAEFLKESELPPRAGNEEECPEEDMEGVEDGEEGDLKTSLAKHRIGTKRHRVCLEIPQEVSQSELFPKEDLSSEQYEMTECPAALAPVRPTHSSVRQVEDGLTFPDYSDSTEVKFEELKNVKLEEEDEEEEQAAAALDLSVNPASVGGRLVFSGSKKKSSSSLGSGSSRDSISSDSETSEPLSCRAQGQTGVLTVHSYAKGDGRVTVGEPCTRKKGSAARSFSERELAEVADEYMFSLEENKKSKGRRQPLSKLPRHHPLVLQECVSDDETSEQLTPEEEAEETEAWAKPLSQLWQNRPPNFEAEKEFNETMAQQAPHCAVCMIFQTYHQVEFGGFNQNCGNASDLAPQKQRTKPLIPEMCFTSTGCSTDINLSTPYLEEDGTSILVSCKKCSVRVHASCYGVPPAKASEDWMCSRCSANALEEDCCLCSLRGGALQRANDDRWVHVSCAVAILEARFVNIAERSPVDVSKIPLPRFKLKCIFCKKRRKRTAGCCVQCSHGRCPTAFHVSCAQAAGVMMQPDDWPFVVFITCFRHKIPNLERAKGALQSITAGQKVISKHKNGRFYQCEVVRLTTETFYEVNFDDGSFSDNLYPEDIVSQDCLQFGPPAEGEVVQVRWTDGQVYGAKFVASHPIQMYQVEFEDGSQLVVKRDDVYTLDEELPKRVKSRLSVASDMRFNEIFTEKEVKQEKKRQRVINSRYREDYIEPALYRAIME
Briefly: Inhibition of human N-terminal His-tagged KDM4A (1 to 350 residues) expressed in Escherichia coli at 50 uM using H3(21-44)-K36(Me3)-GK(Biotin)/2-OG as substrate measured after 1 hr by Alphalisa assay relative to control. The procedure, abridged: (§1)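 AlphaLISA demethylase assay in 50 mM HEPES pH 7.5, 0.1% BSA, 0.01% Tween 20 with DMSO. Enzyme and inhibitor combined, then peptide plus 2-OG (50 µM), Fe(II) (5 µM) and ascorbate (100 µM) in the added mix; 1 h at room temperature with shaking.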

The target of assay [2] is T2, Lysine-specific demethylase 2A (Homo sapiens) (UniProt Q9Y2K7).
T2 sequence (whole entry): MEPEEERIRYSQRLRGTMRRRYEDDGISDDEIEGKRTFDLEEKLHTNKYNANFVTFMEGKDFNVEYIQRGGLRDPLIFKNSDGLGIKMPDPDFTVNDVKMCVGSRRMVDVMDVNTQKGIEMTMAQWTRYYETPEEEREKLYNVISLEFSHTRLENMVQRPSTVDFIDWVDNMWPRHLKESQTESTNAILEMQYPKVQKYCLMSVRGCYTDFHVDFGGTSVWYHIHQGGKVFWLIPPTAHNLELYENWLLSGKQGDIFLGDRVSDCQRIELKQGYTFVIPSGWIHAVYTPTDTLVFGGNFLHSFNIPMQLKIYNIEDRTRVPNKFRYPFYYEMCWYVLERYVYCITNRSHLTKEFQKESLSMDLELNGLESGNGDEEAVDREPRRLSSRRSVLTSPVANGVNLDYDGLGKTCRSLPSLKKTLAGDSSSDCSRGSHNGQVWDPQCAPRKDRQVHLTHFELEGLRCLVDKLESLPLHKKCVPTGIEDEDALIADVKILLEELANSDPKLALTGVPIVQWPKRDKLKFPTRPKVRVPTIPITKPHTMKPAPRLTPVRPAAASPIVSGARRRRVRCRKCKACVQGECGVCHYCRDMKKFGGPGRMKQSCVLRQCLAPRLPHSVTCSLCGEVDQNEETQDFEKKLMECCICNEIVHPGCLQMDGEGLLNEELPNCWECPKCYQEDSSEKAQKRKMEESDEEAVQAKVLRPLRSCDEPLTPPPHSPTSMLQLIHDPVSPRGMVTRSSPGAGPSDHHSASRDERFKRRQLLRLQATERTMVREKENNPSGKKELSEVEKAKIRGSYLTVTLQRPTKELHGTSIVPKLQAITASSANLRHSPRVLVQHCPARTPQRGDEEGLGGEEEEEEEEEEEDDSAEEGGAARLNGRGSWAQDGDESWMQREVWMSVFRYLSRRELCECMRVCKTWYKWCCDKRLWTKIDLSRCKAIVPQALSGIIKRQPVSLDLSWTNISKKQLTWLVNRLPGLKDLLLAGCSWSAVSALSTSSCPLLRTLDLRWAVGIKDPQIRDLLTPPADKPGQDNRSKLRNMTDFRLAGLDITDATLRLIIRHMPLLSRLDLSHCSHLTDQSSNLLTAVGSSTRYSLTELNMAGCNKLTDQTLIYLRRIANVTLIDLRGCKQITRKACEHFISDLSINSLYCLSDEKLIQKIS
The assay is described as follows: Inhibition of human N-terminal FLAG/Avi-tagged KDM2A (2 to 700 residues) expressed in baculovirus infected Sf9 insect cells at 50 uM using H3(21-44)-K36(Me2)-GK(Biotin)/2-OG as substrate measured after 1 hr by Alphalisa assay relative to control. The method, boiled down: as §1

Assay [3] has as its target Lysine-specific demethylase 5A (Homo sapiens, UniProt P29375). The assay is described as follows: Inhibition of human C-terminal FLAG-tagged KDM5A (1 to 1090 residues) expressed in baculovirus infected Sf9 insect cells at 1 uM using H3(1-21)K4(Me3)-GGK(Biotin)/2-OG as substrate measured after 1 hr by Alphalisa assay relative to control. The procedure, abridged: as §1

Lysine-specific demethylase 5A, sequence (P29375 whole entry, the tested form may be a part): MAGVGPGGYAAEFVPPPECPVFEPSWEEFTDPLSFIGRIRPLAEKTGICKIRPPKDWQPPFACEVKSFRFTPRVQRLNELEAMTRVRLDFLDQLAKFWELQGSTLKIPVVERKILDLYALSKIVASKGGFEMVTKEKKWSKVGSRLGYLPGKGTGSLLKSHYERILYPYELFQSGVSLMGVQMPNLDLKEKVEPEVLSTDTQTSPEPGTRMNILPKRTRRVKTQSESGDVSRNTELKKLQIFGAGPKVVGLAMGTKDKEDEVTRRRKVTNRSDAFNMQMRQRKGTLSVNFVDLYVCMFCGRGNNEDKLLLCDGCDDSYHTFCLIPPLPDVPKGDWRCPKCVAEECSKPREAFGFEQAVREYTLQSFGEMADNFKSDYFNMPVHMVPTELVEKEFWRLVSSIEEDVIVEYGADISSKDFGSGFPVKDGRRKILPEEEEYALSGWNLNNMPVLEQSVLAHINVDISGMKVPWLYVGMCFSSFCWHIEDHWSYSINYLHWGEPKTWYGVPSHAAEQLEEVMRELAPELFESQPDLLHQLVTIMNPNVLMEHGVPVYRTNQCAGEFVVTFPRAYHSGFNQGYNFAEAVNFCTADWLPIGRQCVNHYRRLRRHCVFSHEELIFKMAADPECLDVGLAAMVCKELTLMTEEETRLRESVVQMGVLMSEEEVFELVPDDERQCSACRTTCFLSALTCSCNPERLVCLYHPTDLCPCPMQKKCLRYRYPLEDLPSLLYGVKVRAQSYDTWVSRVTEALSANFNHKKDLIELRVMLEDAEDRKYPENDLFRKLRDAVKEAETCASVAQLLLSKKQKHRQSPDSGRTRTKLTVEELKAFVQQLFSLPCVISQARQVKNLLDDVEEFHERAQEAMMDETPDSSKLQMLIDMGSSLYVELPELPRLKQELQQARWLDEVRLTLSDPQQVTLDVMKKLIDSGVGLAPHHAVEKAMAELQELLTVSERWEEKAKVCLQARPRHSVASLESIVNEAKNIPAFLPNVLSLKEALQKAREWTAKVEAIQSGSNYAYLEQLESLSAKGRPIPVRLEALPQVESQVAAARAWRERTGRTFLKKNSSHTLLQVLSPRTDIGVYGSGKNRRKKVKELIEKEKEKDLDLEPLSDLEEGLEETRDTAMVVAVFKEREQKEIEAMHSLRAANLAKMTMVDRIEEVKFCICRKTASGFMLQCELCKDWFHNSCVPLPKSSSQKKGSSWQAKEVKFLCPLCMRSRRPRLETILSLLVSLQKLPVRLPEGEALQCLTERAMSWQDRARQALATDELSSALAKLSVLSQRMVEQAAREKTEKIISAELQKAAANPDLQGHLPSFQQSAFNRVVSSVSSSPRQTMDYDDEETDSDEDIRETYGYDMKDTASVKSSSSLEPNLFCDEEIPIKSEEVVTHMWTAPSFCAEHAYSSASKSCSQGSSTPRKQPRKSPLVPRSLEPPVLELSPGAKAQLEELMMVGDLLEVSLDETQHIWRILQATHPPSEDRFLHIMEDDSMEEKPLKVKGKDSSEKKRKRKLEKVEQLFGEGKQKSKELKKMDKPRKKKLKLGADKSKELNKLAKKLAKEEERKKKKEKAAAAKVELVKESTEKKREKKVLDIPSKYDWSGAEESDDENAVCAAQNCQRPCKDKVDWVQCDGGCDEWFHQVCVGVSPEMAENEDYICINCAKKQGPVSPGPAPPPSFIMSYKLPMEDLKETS

Turning to `CCCCCCN(C)Cc1ccc(-c2[nH]c3c(C#N)cnn3c(=O)c2C(C)C)cc1`, the “growth inhibition (GI)” value in the assay on MDA-MB-231 was “Active”. The inhibition in assay [1] stood at 32.5%; in assay [2] it was 13.4%; in assay [3], 97.9%.

Turning to `CC(C)c1c(-c2ccccc2)[nH]c2c(C#N)cnn2c1=O`, the “growth inhibition (GI)” value with MDA-MB-231 is “Active”. Further, the inhibition in assay [1] was determined as 61.1%; in assay [2], 25.7%; in assay [3], 68.9%.

Consider `CCCCCN(C)CCCCC(=O)N(O)CCC(=O)O`, for which the inhibition was determined as 25.4% in assay [1], 51.7% in assay [2] and 30.8% in assay [3].

For the compound `CCCCCCN(C)CCc1ccc(-c2[nH]c3c(C#N)cnn3c(=O)c2C(C)C)cc1`, in the assay with MDA-MB-231, the “growth inhibition (GI)” value was “Active”. In addition, the values for the inhibition in assay [1] and in assay [2] were 71% and 38.4%, respectively.

Values taken from ChEMBL document CHEMBL4422684, “Identification of novel lysine demethylase 5-selective inhibitors by inhibitor-based fragment merging strategy” (Bioorg Med Chem, 2019).
